# Marks after values point to notes of the source that are not given here.
# Tests used:
# [1] = Phase I SAD/FI/MAD study: adverse events; type: in vivo, human
# FAAH = target: T1, FAAH (Homo sapiens, UniProt O00519); experiment: Leukocyte FAAH activity in participants; type: in vivo
# T1 sequence (O00519 1-579): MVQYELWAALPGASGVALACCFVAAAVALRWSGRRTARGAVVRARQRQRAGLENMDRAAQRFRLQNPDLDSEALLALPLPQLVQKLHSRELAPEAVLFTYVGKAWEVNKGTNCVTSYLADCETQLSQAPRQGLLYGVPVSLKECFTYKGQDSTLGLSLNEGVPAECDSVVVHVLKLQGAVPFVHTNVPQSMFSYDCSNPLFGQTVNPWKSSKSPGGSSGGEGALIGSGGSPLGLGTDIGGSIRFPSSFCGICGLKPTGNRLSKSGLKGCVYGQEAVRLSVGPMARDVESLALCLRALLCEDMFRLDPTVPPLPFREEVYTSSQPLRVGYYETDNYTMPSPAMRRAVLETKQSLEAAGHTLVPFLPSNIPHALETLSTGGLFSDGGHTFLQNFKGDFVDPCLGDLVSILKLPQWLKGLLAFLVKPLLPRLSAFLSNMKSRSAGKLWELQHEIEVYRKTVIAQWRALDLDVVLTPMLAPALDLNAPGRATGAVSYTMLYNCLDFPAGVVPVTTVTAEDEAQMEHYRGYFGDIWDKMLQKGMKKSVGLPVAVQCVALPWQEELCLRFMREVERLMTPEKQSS
# Method in brief: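 Healthy men and women aged 18–55 years (BMI 19–30 kg/m²) took single oral capsule doses of test compound (0.25–100 mg) or matching placebo in a double-blind design. They fasted at least 8 h before and 1 h after dosing. Leukocyte FAAH activity was followed after dosing and expressed as percent inhibition, judged by visual inspection. Values are means of six participants per group.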
# [2] = MAD 50 mg, moderate, serious, participant with fatal outcome
smiles,measurement,setting,value
"CN(C(=O)n1cnc(-c2ccc[n+]([O-])c2)c1)C1CCCCC1 [BIA 10-2474, 3-(1-(cyclohexyl(methyl)carbamoyl)-1H-imidazol-4-yl)pyridine 1-oxide]","Any AE, n (%)","[1]; 2.5 mg once daily 10 days, N = 6",1 (16.7%)
same,"Any AE, n (%)","[1]; 5 mg once daily 10 days, N = 6",1 (16.7%)
same,"Any AE, n (%)","[1]; 10 mg once daily 10 days, N = 6",3 (50%)
same,duration of blurred vision,"[1]; 10 mg/day, mild",< 2.5 h
same,participants with blurred vision,"[1]; 10 mg/day, two participants",2.3%
same,"Any AE, n (%)","[1]; 20 mg once daily 10 days, N = 6",4 (66.7%)
same,"Abdominal pain, No. events",[1]; MAD 50 mg,1
same,"Asthenia, No. events",[1]; MAD 50 mg,1
same,"Blurred vision, No. events",[1]; MAD 50 mg,1
same,"Diarrhea, No. events",[1]; MAD 50 mg,2
same,"Dizziness, No. events",[1]; MAD 50 mg,2
same,"Nausea, No. events",[1]; MAD 50 mg,1
same,"Headache, No. events","[1]; MAD 50 mg, 3 moderate",2 + 3^#
same,"Hot Flush, No. events","[1]; MAD 50 mg, moderate",1^#
same,"Soft feces, No. events","[1]; MAD 50 mg, moderate",1^#
same,"Diplopia, No. events","[1]; MAD 50 mg, moderate, serious",1^#§
same,"Transient global amnesia, No. events","[1]; MAD 50 mg, moderate, serious",1^#§
same,"Dysarthria, No. events",[1]; [2],1^#§&
same,"Feeling drunk, No. events",[1]; [2],1^#§&
same,"Vitreous floaters, No. events","[1]; MAD 50 mg, serious",1^§*
same,"Hemiparesis, No. events","[1]; MAD 50 mg, severe, serious",1^£§
same,"Nervous system disorder, No. events","[1]; MAD 50 mg, severe, serious, hospitalization",1^£§H
same,participants reporting treatment-emergent adverse effects,"[1]; any dose of BIA 10-2474, 15 participants",17.9%
same,participants with CNS (serious) adverse events,"[1]; repeated 50 mg (up to day 5), one with fatal outcome",five of six
same,participants with headache,"[1]; single 40 mg, 10 and 20 mg/day for 10 days, three participants",3.6%
same,"Any AE, n (%)","[1]; single dose 0.25 mg, N = 6",0
same,"Any AE, n (%)","[1]; single dose 1.25 mg, N = 6",0
same,"Any AE, n (%)","[1]; single dose 2.5 mg, N = 6",1 (16.7%)
same,"Any AE, n (%)","[1]; single dose 5 mg, N = 6",0
same,"Any AE, n (%)","[1]; single dose 10 mg, N = 6",1 (16.7%)
same,"Any AE, n (%)","[1]; single dose 20 mg, N = 6",0
same,"Any AE, n (%)","[1]; single dose 40 mg (SAD and FI combined), N = 18",5 (27.8%)
same,"Any AE, n (%)","[1]; single dose 100 mg, N = 6",1 (16.7%)
same,tolerability,[1]; up to 100 mg single dose and up to 20 mg once daily for 10 days,well tolerated
same,apparent maximum FAAH inhibition,"FAAH; 5 mg and above, visual inspection",> 97%
same,duration of FAAH inhibition by more than 90%,FAAH; doses above 2.5 mg,at least 72 hours
same,FAAH activity inhibited,"FAAH; doses above 2.5 mg, for at least 72 hours",more than 90%
same,FAAH inhibition,"FAAH; single dose 0.25 mg, visual inspection",more than 50%

# From publication PMC9292215 (Clinical Pharmacology and Therapeutics, 2021)
